One experiment deals with SK-OV-3. Description: Cytotoxicity against human SKOV3 cells after 48 hrs by MTT assay. Format: functional, cell-based. Particulars: SK-OV-3, 48 h. In short, it runs like this:
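HepG2, SK-OV-3, NCI-H460 and HL 7702 lines grown as monolayers in DMEM with 10% FBS plus penicillin/streptomycin at 37 °C, 5% CO2. Exponentially growing cells were seeded and exposed to the indicated concentrations for 48 h. MTT was then added for 4 h at 37 °C, formazan was dissolved in DMSO, and OD was read at 490 nm. Each concentration was run in triplicate wells, with three independent runs per line.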

Experiment [1] relates to HepG2. Description: Cell cycle arrest in human HepG2 cells assessed as accumulation at G2 phase at 8 uM after 48 hrs by propidium iodide staining-based flow cytometric method (reference value: 19.04%). It is filed as functional.
The test system of experiment [2] is HepG2. The experiment in a line: Cell cycle arrest in human HepG2 cells assessed as accumulation at S phase at 8 uM after 48 hrs by propidium iodide staining-based flow cytometric method (reference value: 30.49%). It is filed as functional.
Experiment [3] has as its system HepG2. The experiment in a line: Downregulation of cyclin B1 expression in human HepG2 cells after 48 hrs by Western blot method. It is filed as functional, cell-based. (In general: Immunoblotting shows a protein as a band on a membrane.)
The subject of experiment [4] is HepG2. Description: Induction of morphological changes in human HepG2 cells at 10 uM after 12 hrs by Hoechst 33258 staining-based fluorescent microscopic method. It is filed as functional, cell-based. In short, it runs like this: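 Cells were treated on cover slips, fixed in 4% paraformaldehyde for 10 min and washed with PBS. They were stained with Hoechst 33258 for 5 min, washed again, and nuclei were examined by fluorescence microscopy (excitation 350 nm, emission 460 nm).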

For experiment [5], the system named is HepG2. Description: Induction of apoptosis in human HepG2 cells assessed as membrane blebbing at 10 uM after 24 hrs by acridine orange/ethidium bromide staining-based fluorescent microscopic method. Format: functional, cell-based. In short, it runs like this:
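Cells were plated at 5×10^4 cells/mL on sterile cover slips. Medium was replaced with fresh medium containing 10% FBS plus compound. After treatment, cover slips were inverted onto slides with acridine orange/ethidium bromide stain and viewed by fluorescence microscopy.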

In experiment [6] the test system is HepG2. Description: Induction of apoptosis in human HepG2 cells assessed as viable cells at 8 uM after 24 hrs by annexin V/[…] staining-based fluorescent microscopic method (reference value: 91.31%). It is filed as functional. Particulars: HepG2, 24 h, read-out: Activity.
Experiment [7] has as its system HepG2. Description: Induction of apoptosis in human HepG2 cells assessed as viable cells at 12 uM after 24 hrs by annexin V/[…] staining-based fluorescent microscopic method (reference value: 91.31%). It is filed as functional. Particulars: HepG2, 24 h, read-out: Activity.
The test system of experiment [8] is HepG2. The experiment in a line: Induction of apoptosis in human HepG2 cells assessed as upregulation of Bax levels at 8 to 12 uM after 24 hrs by Western blot method. Format: functional, cell-based. In short, it runs like this:
(§1)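 Treated HepG2 cells were lysed on ice in 1% SDS/Tris-HCl pH 7.5 buffer with EDTA, NaCl, PMSF, leupeptin and trypsin inhibitor, then cleared at 12,000 × g for 5 min. Protein was quantified by BCA, and 40–50 µg was run on 12% SDS-PAGE and blotted to PVDF. Membranes were blocked with 5% milk, incubated with primary antibody overnight at 4 °C and HRP secondary for 1 h. Detection by chemiluminescence with densitometry.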

In experiment [9] the test system is HepG2. The experiment in a line: Induction of apoptosis in human HepG2 cells assessed as downregulation of Bcl-2 levels at 8 to 12 uM after 24 hrs by Western blot method. It is filed as functional, cell-based. In short, it runs like this: as §1
The subject of experiment [10] is HepG2. Description: Induction of apoptosis in human HepG2 cells assessed as increase in release of mitochondrial cytochrome c into cytosol at 8 to 12 uM after 24 hrs by Western blot method. Format: functional, cell-based. In short, it runs like this:
as §1

The test system of experiment [11] is HepG2. Description: Induction of apoptosis in human HepG2 cells assessed as upregulation of caspase-3 levels at 8 to 12 uM after 24 hrs by Western blot method. It is filed as functional, cell-based. In short, it runs like this: as §1

Active and inactive are the calls of the source. The rule behind the calls is not given here.

As to `CCOP(=O)(Cc1ccc(/N=C/c2cc3cc(C)ccc3[nH]c2=O)cc1)OCC`, inhibition in the experiment on SK-OV-3 was half-maximal at 34.8 µM (IC50). Besides, the figures for the Activity with HepG2 [1], with HepG2 [2] and in the experiment on HepG2 [3] were 34.68%, 30.01% and “Dose-dependent effect”, respectively. The outcome in the experiment with HepG2 [4], in the experiment on HepG2 [5], in the experiment with HepG2 [8], in the experiment with HepG2 [9], with HepG2 [10] and in the experiment on HepG2 [11] was Active. Also, the viability at 8 µM with HepG2 [6] was 62.5%. Moreover, the viability at 12 µM in the experiment with HepG2 [7] turned out to be 44.5%.

The values above are taken from ChEMBL document CHEMBL4261516, “Design, synthesis and pharmacological evaluation of new 2-oxo-quinoline derivatives containing α-aminophosphonates as potential antitumor agents” (Medchemcomm, 2017).
